IC50 and MIC50 data for 5 compounds are collected here from ChEMBL document CHEMBL3621182, “Adenosine analogs as inhibitors of tyrosyl-tRNA synthetase: Design, synthesis and antibacterial evaluation” (Bioorg Med Chem, 2015).

Assay [1] in a line: Inhibition of Staphylococcus aureus tyrosyl-tRNA synthetase. The method, boiled down: (§1)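 Tritiated tyrosine aminoacylation at 37°C. Mix (final): 100 mM Tris/Cl pH 7.9, 50 mM KCl, 16 mM MgCl2, 5 mM ATP, 3 mM DTT, 4 mg/ml E. coli MRE600 tRNA, 10 µM L-tyrosine including 0.3 µM L-[ring-3,5-3H]tyrosine. TyrRS (0.2 nM) preincubated 10 min at room temperature with a range of inhibitor concentrations. TCA precipitation onto filters, scintillation counting. Linear rates, under 50% tRNA acylation; IC50 at half activity.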

Another assay has as its system Pseudomonas aeruginosa. Nature of the assay: Antimicrobial activity against Pseudomonas aeruginosa ATCC 9027 by MTT assay. It counts as functional. Summed up:
(§2)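 Broth microdilution in LB medium with MTT read-out. Compound stock 1000 µg/ml in DMSO, diluted serially with sterile medium (50% v/v DMSO in PBS). Inoculum about 10^5 cfu/mL, incubated at 37°C. Then 3 mg/mL MTT in PBS added, 4-5 h at room temperature. Dye extracted with 10% SDS containing 5% isopropanol and HCl for 8-10 h. Absorbance at 570 nm gives MIC50.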
(Tetrazolium assays rely on reduction of a dye to a coloured formazan, in cell work by metabolically active cells.)

The nature of assay [2]: Inhibition of Staphylococcus aureus tyrosyl-tRNA synthetase expressed in Escherichia coli assessed as reduction in tRNA aminoacylation pre-incubated for 10 mins before addition of Escherichia coli MRE600 tRNA and L-tyrosine. The method, boiled down: as §1
The subject of the next assay is Escherichia coli. Nature of the assay: Antimicrobial activity against Escherichia coli ATCC 8739 by MTT assay. It counts as functional. The method, boiled down:
as §2

A further assay relates to Staphylococcus aureus. Nature of the assay: Antimicrobial activity against Staphylococcus aureus ATCC 6538 by MTT assay. It counts as functional. The method, boiled down:
as §2

Values after ≈ are worked out from the molar mass of the structure shown.

A word on the IC50: it is the point on the concentration scale where inhibition reaches its midpoint. Broadly, the MIC50 is the lowest concentration that inhibits either 50% of growth or 50% of the strains tested, depending on the study. The low end stands for greater potency, the high end for weaker potency.

On to `N[C@@H](Cc1ccc(O)cc1)C(=O)N[C@H](C(=O)O)[C@H]1[C@H](O)[C@]2(O)CO[C@@H]([C@@H]2O)N1O`, for which, in assay [1], the IC50 is < 0.001 µM.
For `Nc1ncnc2c1ncn2[C@@H]1O[C@H](COC(=O)c2cccc(Cl)c2)[C@@H](O)[C@H]1O`, the MIC50 against Pseudomonas aeruginosa came out at 8.7 µg/mL (≈ 21.4 µM); with Escherichia coli, 11.3 µg/mL (≈ 27.8 µM); against Staphylococcus aureus, 9.4 µg/mL (≈ 23.2 µM). The IC50 in assay [2] turned out to be 28 µM.
Consider `Nc1ncnc2c1ncn2[C@@H]1O[C@H](COC(=O)c2cccc(F)c2)[C@@H](O)[C@H]1O`, for which the results for the MIC50 against Pseudomonas aeruginosa, against Escherichia coli and with Staphylococcus aureus were 3.5 µg/mL (≈ 8.99 µM), 5.3 µg/mL (≈ 13.6 µM) and 20.4 µg/mL (≈ 52.4 µM), respectively. The IC50 in assay [2] was 11 µM.
`Nc1ncnc2c1ncn2[C@@H]1O[C@H](COC(=O)c2ccc(F)cc2)[C@@H](O)[C@H]1O`: the MIC50 was 11.2 µg/mL (≈ 28.8 µM) in the assay with Pseudomonas aeruginosa, 24.8 µg/mL (≈ 63.7 µM) against Escherichia coli and > 100 µg/mL in the assay on Staphylococcus aureus. Moreover, in assay [2], the IC50 came out at 51 µM.
As to `Nc1ncnc2c1ncn2[C@@H]1O[C@H](COC(=O)c2ccc(Br)cc2)[C@@H](O)[C@H]1O`, the values for the MIC50 with Pseudomonas aeruginosa, with Escherichia coli and against Staphylococcus aureus were 22.7 µg/mL (≈ 50.4 µM), 10.1 µg/mL (≈ 22.4 µM) and > 100 µg/mL, respectively. Besides, the IC50 in assay [2] is 62 µM.
